Reference: ChEMBL document CHEMBL3352056, “Inhibition of prostaglandin E(2) production by synthetic minor prenylated chalcones and flavonoids: synthesis, biological activity, crystal structure, and in silico evaluation” (Bioorg Med Chem Lett, 2014)
The source made the active and inactive calls. No cut-off for these calls is given here.

Assays:
[1] = tested on: RAW264.7; experiment: Inhibition of IFN-gamma/LPS-induced PGE2 production in mouse RAW264.7 cells at 50 uM after 17 to 20 hrs by EIA method; type: functional
Summary of the method: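 In RAW 264.7 cells seeded at 4 × 10⁵/well and attached for 2 h at 37 °C, compound was added with LPS, using 0.1% final DMSO as vehicle. Incubation ran 17–20 h at 37 °C, 5% CO₂. Supernatant PGE₂ was quantified by EIA from a standard curve and expressed as percent inhibition at a single test concentration.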

[2] = Cytotoxicity against mouse RAW264.7 cells assessed as cell viability by MTT assay; type: cell-based; parameters: concentration or dose not given beside the values; details: read-out: Activity
Summary of the method: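 After the 17–20 h LPS co-treatment of RAW 264.7 cells (0.1% DMSO vehicle), the supernatant was removed and MTT (0.05 mg/mL) was added. Cells were held at 37 °C for 4 h. Formazan was dissolved in 100% DMSO and absorbance was read at 570 nm. Results are given as % viability. Culture viability before use was >95% by trypan blue.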

[3] = tested on: RAW264.7; experiment: Inhibition of IFN-gamma/LPS-induced PGE2 production in mouse RAW264.7 cells after 17 to 20 hrs by EIA method; type: functional, cell-based
Summary of the method: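 RAW 264.7 cells (4 × 10⁵/well) attached for 2 h at 37 °C, 5% CO₂. They were then co-incubated with LPS and compound in DMSO (0.1% final) for 17–20 h. Supernatant PGE₂ was measured by EIA against a standard curve. Dose-response testing spanned 0.78 to 50; group differences were tested by one-way ANOVA with Dunnett's test.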

[4] = tested on: RAW264.7; experiment: Inhibition of IFN-gamma/LPS-induced nitric oxide production in mouse RAW264.7 cells by Griess assay; type: functional, cell-based

IC50 [3] [nM]	IC50 [4] [nM]	SMILES	inhibition [1]	viability [2] [%]	inhibition at 50 µM [1] [%]
		COc1cc(O)c(C(=O)/C=C/c2cccc(-c3ccc(F)cc3)c2)cc1CC=C(C)C	inactive	> 100	
		COc1cc(O)c(C(=O)/C=C/c2ccc(C)cc2)cc1CC=C(C)C		> 100	64
		COc1ccc(C(=O)/C=C/c2ccc(OC)c(OC)c2)c(O)c1		> 100	75
		COc1ccc2c(=O)c(OCC=C(C)C)c(-c3ccc(OC)c(OC)c3)oc2c1		> 100	58
		COc1cc(O)c(C(=O)/C=C/c2ccc(Br)cc2)cc1CC=C(C)C		> 100	70
		COc1ccc2c(c1)O/C(=C\c1ccc(C)cc1)C2=O		> 100	78
		COc1cc2c(cc1CC=C(C)C)C(=O)/C(=C/c1ccc(OC)c(OC)c1)O2		> 100	83
		COc1ccc(C(=O)/C=C/c2ccc(C)cc2)c(O)c1	inactive	97	
		COc1cc(O)c(C(=O)/C=C/c2ccc(O)c(O)c2)cc1CC=C(C)C		> 100	61
2100	13800	COc1cc(O)c(C(=O)/C=C/c2ccc(OC)c(OC)c2)cc1CC=C(C)C		> 100	90
		COc1ccc2c(c1)O/C(=C\c1ccc(OC)c(OC)c1)C2=O		> 100	76
		COc1ccc2c(=O)c(O)c(-c3ccc(C)cc3)oc2c1		78	70
		CC(C)=CCOc1ccc2c(c1)O/C(=C\c1ccc(C)cc1)C2=O		> 100	43
		CC(C)=CCOc1ccc(/C=C2\Oc3ccccc3C2=O)cc1		> 100	77
		COc1cc(O)c(C(=O)/C=C/c2ccc(-c3ccc(F)cc3)cc2)cc1CC=C(C)C		> 100	63
		COc1ccc2c(=O)c(OCC=C(C)C)c(-c3ccc(C)cc3)oc2c1		> 100	41
100		CS(=O)(=O)Nc1ccc([N+](=O)[O-])cc1OC1CCCCC1 [NS-398]		> 100	97
		COc1cc2c(cc1CC=C(C)C)C(=O)/C(=C/c1ccc(C)cc1)O2	inactive	> 100	
		COc1ccc2c(=O)c(O)c(-c3ccc(OC)c(OC)c3)oc2c1		82	80
